In ChEMBL document CHEMBL1128365, “S-(5'-deoxy-5'-adenosyl)-1-aminoxy-4-(methylsulfonio)-2-cyclopentene (AdoMao): an irreversible inhibitor of S-adenosylmethionine decarboxylase with potent in vitro antitrypanosomal activity” (J Med Chem, 1995):

What was measured:
[1] = tested on: Trypanosoma brucei brucei; assay: Compound was evaluated for the inhibition of growth of Trypanosoma brucei; type: functional, organism-based
How it was run: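 T. brucei brucei bloodforms cultured in modified Iscove's medium, 3% CO2 in air, 37 °C, feeder layer-free. Inhibitor dissolved in medium; half the volume replaced daily with double-strength inhibitor. Growth read by daily cell counts, IC50 after 48 h. Alternatively: 24 h with inhibitor, wash, 24 h with 1.0 μCi [3H]hypoxanthine, filtration and scintillation counting. Mean of two determinations.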

[2] = biological target: T1, S-adenosylmethionine decarboxylase proenzyme (Homo sapiens) (UniProt P17707); assay: (§1) compound was evaluated for the inhibitor constant against human S-adenosyl-L-methionine decarboxylase
T1 sequence (whole entry): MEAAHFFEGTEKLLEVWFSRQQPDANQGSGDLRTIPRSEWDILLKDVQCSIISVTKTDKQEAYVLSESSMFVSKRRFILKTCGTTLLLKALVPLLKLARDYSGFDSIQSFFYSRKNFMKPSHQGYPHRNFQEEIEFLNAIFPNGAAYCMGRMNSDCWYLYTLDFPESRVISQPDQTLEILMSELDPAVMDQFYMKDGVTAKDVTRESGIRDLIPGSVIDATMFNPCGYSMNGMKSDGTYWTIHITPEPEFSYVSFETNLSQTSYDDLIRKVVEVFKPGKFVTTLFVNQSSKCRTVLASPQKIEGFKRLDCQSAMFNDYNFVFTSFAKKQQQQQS

[3] = biological target: T2, S-adenosylmethionine decarboxylase proenzyme (Homo sapiens, UniProt P17707); assay: as §1
T2 sequence (P17707 whole entry): T1 sequence (whole entry)

[4] = biological target: S-adenosylmethionine decarboxylase (Escherichia coli) (UniProt P0A7F6); assay: compound was evaluated for the inhibitor against Escherichia coli S-adenosyl-L-methionine decarboxylase.
HL-60 [5] = assay: Polyamine levels in cultured HL60 cells on spermine at the concentration of 10.0 uM; type: functional, Homo sapiens
How it was run: (§2)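 HL60 human promyelocytic leukemia cells exposed to inhibitor for 96 h, then sonicated. AdoMet-DC activity measured by the Anton and Kutny method. Intracellular putrescine, spermidine and spermine quantified by HPLC (Danzin method). Each value is the mean of two determinations.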

HL-60 [6] = assay: Polyamine levels in cultured HL60 cells on spermine at the concentration of 50.0 uM; type: functional, Homo sapiens; how it was run: as §2
HL-60 [7] = assay: Polyamine levels in cultured HL60 cells on S-Adenosyl-methionine decarboxylase at the concentration of 10.0 uM; type: functional, Homo sapiens; how it was run: as §2
HL-60 [8] = assay: Polyamine levels in cultured HL60 cells on spermidine at the concentration of 1.0 uM; type: functional, Homo sapiens; how it was run: as §2
HL-60 [9] = assay: Polyamine levels in cultured HL60 cells on S-Adenosyl-methionine decarboxylase at the concentration of 100.0 uM; type: functional, Homo sapiens; how it was run: as §2
HL-60 [10] = assay: Polyamine levels in cultured HL60 cells on S-Adenosyl-methionine decarboxylase at the concentration of 50.0 uM; type: functional, Homo sapiens; how it was run: as §2
HL-60 [11] = assay: Polyamine levels in cultured HL60 cells on spermidine at the concentration of 100.0 uM; type: functional, Homo sapiens; how it was run: as §2
HL-60 [12] = assay: Polyamine levels in cultured HL60 cells on spermidine at the concentration of 10.0 uM; type: functional, Homo sapiens; how it was run: as §2
HL-60 [13] = assay: Polyamine levels in cultured HL60 cells on spermine at the concentration of 0.1 uM; type: functional, Homo sapiens; how it was run: as §2
HL-60 [14] = assay: Polyamine levels in cultured HL60 cells on S-Adenosyl-methionine decarboxylase at the concentration of 1.0 uM; type: functional, Homo sapiens; how it was run: as §2
HL-60 [15] = assay: Polyamine levels in cultured HL60 cells on spermine at the concentration of 1.0 uM; type: functional, Homo sapiens; how it was run: as §2
HL-60 [16] = assay: Polyamine levels in cultured HL60 cells on putrescine at the concentration of 50.0 uM; type: functional, Homo sapiens; how it was run: as §2
[17] = tested on: Trypanosoma brucei rhodesiense; assay: Compound was evaluated for the percentage inhibition of growth of uM; type: functional
HL-60 [18] = assay: Polyamine levels in cultured HL60 cells on spermine at the concentration of 100.0 uM; type: functional, Homo sapiens; how it was run: as §2
[19] = tested on: Trypanosoma brucei rhodesiense; assay: Compound was evaluated for the inhibition of growth of brucei rhodesiense (KETRI 243).; type: functional, organism-based
[20] = biological target: T1, S-adenosylmethionine decarboxylase proenzyme (Homo sapiens); assay: (§3) Compound was evaluated for the inhibitor constant against human S-adenosyl-L-methionine decarboxylase
HL-60 [21] = assay: Polyamine levels in cultured HL60 cells on putrescine at the concentration of 0.1 uM; type: functional, Homo sapiens; how it was run: as §2
HL-60 [22] = assay: Polyamine levels in cultured HL60 cells on putrescine at the concentration of 10.0 uM; type: functional, Homo sapiens; how it was run: as §2
HL-60 [23] = assay: Polyamine levels in cultured HL60 cells on spermidine at the concentration of 0.1 uM; type: functional, Homo sapiens; how it was run: as §2
HL-60 [24] = assay: Polyamine levels in cultured HL60 cells on S-Adenosyl-methionine decarboxylase at the concentration of 0.1 uM; type: functional, Homo sapiens; how it was run: as §2
HL-60 [25] = assay: Polyamine levels in cultured HL60 cells on spermidine at the concentration of 50.0 uM; type: functional, Homo sapiens; how it was run: as §2
HL-60 [26] = assay: Polyamine levels in cultured HL60 cells on putrescine at the concentration of 100.0 uM; type: functional, Homo sapiens; how it was run: as §2
[27] = biological target: S-adenosylmethionine decarboxylase (Escherichia coli) (UniProt P0A7F6); assay: Compound was evaluated for the inhibitor against Escherichia coli S-adenosyl-L-methionine decarboxylase
[28] = biological target: T2, S-adenosylmethionine decarboxylase proenzyme; assay: as §3
HL-60 [29] = assay: Polyamine levels in cultured HL60 cells on putrescine at the concentration of 1.0 uM; type: functional, Homo sapiens; how it was run: as §2

Sequence of S-adenosylmethionine decarboxylase (Escherichia coli) (P0A7F6 whole entry, looked up): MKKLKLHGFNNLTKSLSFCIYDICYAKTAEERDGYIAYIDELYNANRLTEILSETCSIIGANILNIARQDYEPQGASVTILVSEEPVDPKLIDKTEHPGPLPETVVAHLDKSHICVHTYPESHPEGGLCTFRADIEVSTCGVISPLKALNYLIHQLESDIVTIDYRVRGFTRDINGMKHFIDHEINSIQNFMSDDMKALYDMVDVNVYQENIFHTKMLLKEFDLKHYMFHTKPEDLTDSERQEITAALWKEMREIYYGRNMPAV

For `C[S+](C[C@H]1O[C@@H](n2cnc3c(N)ncnc32)[C@H](O)[C@@H]1O)[C@H]1C=C[C@H](ON)C1` (stereo not given in full), the IC50 [1] was 10 µM, the kinact [2] was 0.079 min⁻¹ and the Ki [3] was 21.2 µM. It also gave a kinact [4] of 0.025 min⁻¹.
For `C[S+](C[C@H]1O[C@@H](n2cnc3c(N)ncnc32)[C@H](O)[C@@H]1O)C1C=CC(ON)C1.O=S(=O)(O)O.O=S(=O)([O-])O` (stereo not given in full), the IC50 [1] was 0.9 µM, the Activity (HL-60 [5]) was 31.6 nM/mg and the Activity (HL-60 [6]) was 28 nM/mg. It also gave an Activity (HL-60 [7]) of 293 pmol/h/mg, an Activity (HL-60 [8]) of 10.1 nM/mg and an Activity (HL-60 [9]) of 489 pmol/h/mg. It also gave an Activity (HL-60 [10]) of 449 pmol/h/mg, an Activity (HL-60 [11]) of 16.1 nM/mg and an Activity (HL-60 [12]) of 8.4 nM/mg. The Activity (HL-60 [13]) was 30.4 nM/mg, the Activity (HL-60 [14]) was 347 pmol/h/mg and the Activity (HL-60 [15]) was 38.1 nM/mg. The Activity (HL-60 [16]) was 0.79 nM/mg, the Inhibition [17] was 49% and the Activity (HL-60 [18]) was 27 nM/mg. The IC50 [19] was 10 µM, the kinact [20] was 0.115 min⁻¹ and the Activity (HL-60 [21]) was 0.71 nM/mg. The Activity (HL-60 [22]) was 0.71 nM/mg, the Activity (HL-60 [23]) was 7.9 nM/mg and the Activity (HL-60 [24]) was 355 pmol/h/mg. The Activity (HL-60 [25]) was 11.2 nM/mg, the Activity (HL-60 [26]) was 0.94 nM/mg and the kinact [27] was 0.015 min⁻¹. The Ki [28] was 19.6 µM and the Activity (HL-60 [29]) was 0.94 nM/mg.
